Published values from different studies.
Protocols differ between the studies behind these lines.
Target: Serine/threonine-protein kinase LATS1 (LATS1, Homo sapiens, UniProt O95835)
One construct used (O95835 1-1130): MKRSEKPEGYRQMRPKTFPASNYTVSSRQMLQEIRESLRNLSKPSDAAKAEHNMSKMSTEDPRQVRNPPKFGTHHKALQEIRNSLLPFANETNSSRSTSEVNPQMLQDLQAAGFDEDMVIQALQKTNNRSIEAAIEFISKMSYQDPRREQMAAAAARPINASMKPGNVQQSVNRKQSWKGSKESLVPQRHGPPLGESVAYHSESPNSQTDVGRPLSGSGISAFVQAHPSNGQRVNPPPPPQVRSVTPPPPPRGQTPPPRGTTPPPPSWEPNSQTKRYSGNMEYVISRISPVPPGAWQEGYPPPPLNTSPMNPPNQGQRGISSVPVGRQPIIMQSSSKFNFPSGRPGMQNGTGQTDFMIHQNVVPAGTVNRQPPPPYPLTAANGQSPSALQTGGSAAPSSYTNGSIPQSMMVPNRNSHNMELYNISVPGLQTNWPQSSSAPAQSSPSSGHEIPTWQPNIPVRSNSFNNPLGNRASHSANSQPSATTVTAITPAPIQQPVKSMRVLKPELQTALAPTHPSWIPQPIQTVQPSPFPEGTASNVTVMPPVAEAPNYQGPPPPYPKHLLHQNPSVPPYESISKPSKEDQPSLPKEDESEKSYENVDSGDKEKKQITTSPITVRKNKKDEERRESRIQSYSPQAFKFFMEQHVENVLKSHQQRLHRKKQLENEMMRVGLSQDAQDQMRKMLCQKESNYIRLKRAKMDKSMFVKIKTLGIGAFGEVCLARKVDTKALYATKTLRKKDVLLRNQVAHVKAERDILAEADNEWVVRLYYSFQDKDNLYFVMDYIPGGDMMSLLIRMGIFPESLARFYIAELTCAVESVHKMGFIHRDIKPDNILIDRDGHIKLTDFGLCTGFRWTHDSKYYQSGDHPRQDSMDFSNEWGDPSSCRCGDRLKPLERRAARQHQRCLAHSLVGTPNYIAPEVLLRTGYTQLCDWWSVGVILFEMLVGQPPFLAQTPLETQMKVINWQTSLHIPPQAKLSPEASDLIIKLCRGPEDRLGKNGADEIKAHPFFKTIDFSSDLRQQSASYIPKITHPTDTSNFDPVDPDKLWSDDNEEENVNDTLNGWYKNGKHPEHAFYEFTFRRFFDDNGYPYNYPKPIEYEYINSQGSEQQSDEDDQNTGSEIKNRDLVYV

CN1CCN(C(=O)c2ccc(NC(=O)Nc3ccc(N(C)c4ccnc(Nc5ccc(CS(C)(=O)=O)cc5)n4)cc3)cc2)CC1
remaining binding (binding; 1 µM): 68%

Cc1cc(-c2ccnc3[nH]cc(F)c23)cc(F)c1[C@@]1(O)[C@H](C)CN(C2CCS(=O)(=O)CC2)C[C@@H]1C
residence time (binding; TR-FRET): 9.1 min

CC#CC(=O)N1CCC[C@H]1c1nc(-c2ccc(C(=O)Nc3ccccn3)cc2)c2c(N)nccn12
inhibition (enzyme activity; inhibitor; 1 µM): 7%

Cc1cc(-c2ccnc3[nH]cc(F)c23)cc(F)c1[C@@]1(O)[C@H](C)CN(C(=O)CN)C[C@@H]1C
residence time (binding; TR-FRET): 7.3 min

C=CC(=O)N1CCC([C@@H]2CCNc3c(C(N)=O)c(-c4ccc(Oc5ccccc5)cc4)nn32)CC1
inhibition (enzyme activity; inhibitor; 1 µM): 0%

CCCCC(=O)Nc1ccc(-c2ccc3ncn(CCC)c(=O)c3c2)cn1
remaining binding (binding; competition with immobilised ligand; 0.5 µM): 86%

C[C@H]1CC[C@H](n2c3cnccc3c3cnc(Nc4ccc5c(n4)CCN(C(=O)CO)C5)nc32)CC1
remaining signal (cell-free assay; 1 µM): 47%

C1=C/COCc2cc(ccc2OCCN2CCCC2)Nc2nccc(n2)-c2cccc(c2)COC/1
remaining binding (binding; 0.1 µM): 100%
